# Test results from ChEMBL document CHEMBL3272018, “Synthesis of aziridinylallylaminophosphine oxides and sulfides as potential adjuvant cancer chemotherapeutic agents” (J Med Chem, 1976).
# Activity calls are given as the source filed them. The rule behind the calls is not given here.
# Legend:
# [1] = tested on: Rattus norvegicus; experiment: Toxicity in rat allografted with rat Walker 256 cells intramuscularly assessed as change in body weight at 0.125 mg/kg, qd administered for 5 days; assay type: organism-based; set-up: dose 0.125 mg/kg, route intramuscular; conditions: in vivo, im, 120 h
# How it was run: (§1)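 Walker 256 carcinoma solid-tumour system in rats (parent line, or the line resistant to cytoxan). Dosing was one injection per day for 5 days. Toxicity was taken as the average net body-weight change of the treated group minus the average net weight change of the untreated tumour-bearing controls, in grams.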
# [2] = tested on: Musca domestica; experiment: Toxicity in male house fly assessed as lowest dose required to cause complete sterility administered in sugar; assay type: organism-based; conditions: in vivo, po
# [3] = tested on: W256; experiment: Antitumor activity against cytoxan-resistant rat Walker 256 cells intramuscularly allografted in rat assessed as tumor growth inhibition at 0.5 mg/kg, qd administered for 5 days relative to control; assay type: functional; conditions: W256, im, 120 h, route intramuscular, read-out: TGI
# How it was run: (§2)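 Dosed once daily for 5 days. Response is tumor progression in treated (T) versus untreated control (C) animals, expressed as T/C percentage. Host weight change is reported as the average net weight change of the test group minus that of the controls, in grams.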
# [4] = tested on: W256; experiment: Antitumor activity against rat Walker 256 cells intramuscularly allografted in rat assessed as tumor growth inhibition at 0.031 mg/kg, qd administered for 5 days relative to control; assay type: functional; conditions: W256, im, 120 h, route intramuscular, read-out: TGI; how it was run: as §2
# [5] = tested on: Rattus norvegicus; experiment: Toxicity in rat allografted with cytoxan-resistant rat Walker 256 cells intramuscularly assessed as change in body weight at 2 mg/kg, qd administered for 5 days; assay type: organism-based; set-up: dose 2 mg/kg, route intramuscular; conditions: in vivo, im, 120 h; how it was run: as §1
# [6] = tested on: W256; experiment: Antitumor activity against rat Walker 256 cells intramuscularly allografted in rat assessed as survival rate at 0.25 mg/kg, qd administered for 5 days; assay type: functional, organism-based; set-up: dose 0.25 mg/kg
# How it was run: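 Rats bearing Walker 256 carcinoma as a solid tumor; lines 1-8 use a cytoxan-resistant Walker 256 subline. Dosed once daily for 5 days. Treated (T) and untreated control (C) groups are compared, and the response is given as T/C percentage, reflecting increase in survival time. Host weight change is the average weight change of the test group minus that of the controls, in grams.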
# [7] = tested on: Rattus norvegicus; experiment: Toxicity in rat allografted with cytoxan-resistant rat Walker 256 cells intramuscularly assessed as change in body weight at 0.5 mg/kg, qd administered for 5 days; assay type: organism-based; set-up: dose 0.5 mg/kg, route intramuscular; conditions: in vivo, im, 120 h; how it was run: as §1
# [8] = tested on: W256; experiment: Antitumor activity against rat Walker 256 cells intramuscularly allografted in rat assessed as tumor growth inhibition; assay type: functional; conditions: W256, im; how it was run: as §2
# [9] = organism: Rattus norvegicus; experiment: Toxicity in Wistar-Furth rat assessed as effect on ovary measured for 24 hrs; assay type: organism-based, Female gonad; conditions: in vivo
# How it was run: (§3)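 Wistar-Furth rats were injected daily for 5 days at the antifertility-study doses of 1 or 5 mg/kg, depending on agent. Testes or ovaries were taken at sacrifice after 1, 3 or 24 h. Cryostat frozen sections were fixed in 95% alcohol for 10 min and stained with acridine orange (DNA green, RNA red). Results were compared with untreated controls.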
# [10] = organism: Rattus norvegicus; experiment: Toxicity in Wistar-Furth rat assessed as decrease in secondary spermatocytes measured for 24 hrs; assay type: organism-based; conditions: in vivo; how it was run: as §3
# [11] = tested on: W256; experiment: Antitumor activity against cytoxan-resistant rat Walker 256 cells intramuscularly allografted in rat assessed as tumor growth inhibition at 1 mg/kg, qd administered for 5 days relative to control; assay type: functional; conditions: W256, im, 120 h, route intramuscular, read-out: TGI; how it was run: as §2
# [12] = tested on: W256; experiment: Antitumor activity against rat Walker 256 cells intramuscularly allografted in rat assessed as tumor growth inhibition at 1 mg/kg, qd administered for 5 days relative to control; assay type: functional; conditions: W256, im, 120 h, route intramuscular, read-out: TGI; how it was run: as §2
# [13] = Toxicity in rat allografted with rat Walker 256 cells intramuscularly; assay type: organism-based
# [14] = tested on: Rattus norvegicus; experiment: Toxicity in rat allografted with cytoxan-resistant rat Walker 256 cells intramuscularly assessed as change in body weight at 0.25 mg/kg, qd administered for 5 days; assay type: organism-based; set-up: dose 0.25 mg/kg, route intramuscular; conditions: in vivo, im, 120 h; how it was run: as §1
# [15] = tested on: Rattus norvegicus; experiment: Toxicity in rat allografted with cytoxan-resistant rat Walker 256 cells intramuscularly assessed as change in body weight at 1 mg/kg, qd administered for 5 days; assay type: organism-based; set-up: dose 1 mg/kg, route intramuscular; conditions: in vivo, im, 120 h; how it was run: as §1
# [16] = tested on: W256; experiment: Antitumor activity against rat Walker 256 cells intramuscularly allografted in rat assessed as tumor growth inhibition at 0.062 mg/kg, qd administered for 5 days relative to control; assay type: functional; conditions: W256, im, 120 h, route intramuscular, read-out: TGI; how it was run: as §2
# [17] = tested on: W256; experiment: Antitumor activity against rat Walker 256 cells intramuscularly allografted in rat assessed as tumor growth inhibition at 0.125 mg/kg, qd administered for 5 days relative to control; assay type: functional; conditions: W256, im, 120 h, route intramuscular, read-out: TGI; how it was run: as §2
# [18] = tested on: Musca domestica; experiment: Toxicity in male house fly assessed as lowest dose required to cause complete sterility administered in food; assay type: organism-based; conditions: in vivo, po
# [19] = tested on: W256; experiment: Antitumor activity against cytoxan-resistant rat Walker 256 cells intramuscularly allografted in rat assessed as tumor growth inhibition at 2 mg/kg, qd administered for 5 days relative to control; assay type: functional; conditions: W256, im, 120 h, route intramuscular, read-out: TGI; how it was run: as §2
# [20] = Therapeutic index, ratio of LD50 for rat allografted with cytoxan-resistant rat Walker 256 cells to ED10 for antitumor activity against rat Walker 256 cells allografted in rat; conditions: read-out: TI
# How it was run: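 Therapeutic index is LD50/ED10 in cytoxan-resistant Walker 256 solid tumour in rats. ED10 is the dose giving a 10% reduction, extrapolated from dose-response data.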
# [21] = tested on: Rattus norvegicus; experiment: Toxicity in rat allografted with rat Walker 256 cells intramuscularly assessed as change in body weight at 0.031 mg/kg, qd administered for 5 days; assay type: organism-based; set-up: dose 0.031 mg/kg, route intramuscular; conditions: in vivo, im, 120 h; how it was run: as §1
structure (smiles),measurement,setting,value
C=CCN(CC=C)P(=O)(N1CC1)N1CC1,Activity,[1],-1 g
same,Activity,[2],0.05%
same,inhibition in vivo at 0.5 mg/kg,[3],58%
same,inhibition in vivo at 0.031 mg/kg,[4],24%
same,Activity,[5],-2 g
same,Activity,[6],Active
same,Activity,[7],-13 g
same,ED10,[8],0.5 mg/kg
same,Activity,[9],Non-toxic
same,Activity,[10],Toxic
same,inhibition in vivo at 1 mg/kg,[11],40%
same,inhibition in vivo at 1 mg/kg,[12],0%
same,LD50,[13],5 mg/kg
same,Activity,[14],0 g
same,Activity,[15],-13 g
same,inhibition in vivo at 0.062 mg/kg,[16],7%
same,inhibition in vivo at 0.125 mg/kg,[17],1%
same,Activity,[18],0.1%
same,inhibition in vivo at 2 mg/kg,[19],9%
same,selectivity ratio,[20],2.5
same,Activity,[21],0 g
